From PMC6474823 (Molecular cell, 2019)

Legend:
Src^3D WT = Src^3D WT (Homo sapiens, UniProt P12931); experiment: Inhibitor IC50 determination, fluorescent SFK peptide kinase assay; assay type: biochemical; conditions: 1 mM ATP
Method in brief: (§1)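 Kinase concentrations were set in the linear range by prior titration: Src3D WT or V284C at 7.5 nM, Hck3D WT or V284C at 5 nM. Kinase was incubated 30 min with test compound (30 μM top, 3-fold serial dilutions, 10 points) and 1 mM ATP in HEPES pH 7.5 buffer with MgCl2, EGTA, BSA, vanadate and BME. Then 20 μM pyrene-labelled SFK peptide was added for 2 h. Fluorescence was read at ex 344/em 405 nm, in triplicate.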

Src^3D V284C = Src^3D V284C (Homo sapiens, UniProt P12931, V284C); experiment: as above; assay type: biochemical; conditions: 1 mM ATP
Method in brief: as §1

Hck^3D WT = Hck^3D WT (Homo sapiens, UniProt P08631); experiment: as above; assay type: biochemical; conditions: 1 mM ATP
Chain of Hck^3D WT (P08631 81-526): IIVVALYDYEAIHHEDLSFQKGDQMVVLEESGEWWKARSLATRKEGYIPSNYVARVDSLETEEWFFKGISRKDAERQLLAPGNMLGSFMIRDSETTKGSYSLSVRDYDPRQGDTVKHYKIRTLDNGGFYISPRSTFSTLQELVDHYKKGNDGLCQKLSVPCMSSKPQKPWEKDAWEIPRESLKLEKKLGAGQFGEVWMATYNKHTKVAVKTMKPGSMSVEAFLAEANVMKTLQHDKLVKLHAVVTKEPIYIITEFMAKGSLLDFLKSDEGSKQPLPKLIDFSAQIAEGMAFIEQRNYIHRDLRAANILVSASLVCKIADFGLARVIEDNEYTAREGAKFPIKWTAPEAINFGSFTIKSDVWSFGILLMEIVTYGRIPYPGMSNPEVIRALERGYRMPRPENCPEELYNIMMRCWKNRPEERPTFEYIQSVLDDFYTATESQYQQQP
Method in brief: as §1

[1] = test system: kinases in lysates of HEK293T cells expressing Hck^FLAG V284C; experiment: Kinobead kinome profiling of CystIMATIK probes; assay type: binding, human; conditions: 10 μM probe vs DMSO, ~220 kinases enriched
Src^FLAG V284C = Src^FLAG V284C (Homo sapiens, UniProt P12931, V284C); experiment: SH3 domain pulldown assay with inhibitor-treated cells; assay type: cell-based; conditions: HEK293 cells treated with 10 μM probe for 2 h; immobilized SH3 domain ligand
Method in brief: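 HEK293T cells expressing SrcFLAG V284C were treated with 10 μM test compound for 2 h. They were then PBS-washed and lysed for 20 min on ice in modified RIPA (pH 7.8, 1% IGEPAL, protease/phosphatase inhibitors, 10 μM compound). Lysates were cleared at 17,000x g, 4 °C, then incubated with SNAP-immobilized SH3 ligand resin, rotating at room temperature for 1 h. Retained Src was quantified by anti-FLAG blotting, n=3.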

[2] = test system: Src^GFP V284C-expressing SYFs; experiment: Membrane blebbing microscopy; assay type: cell-based, murine; conditions: for membrane blebbing: 15 min treatment, 3 μM 2 or 10 μM 3 (1, 3 or 10 μM 3 for dose dependence)
Method in brief: (§2)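 SYF cells were seeded on glass slides at 2×10^4 and transfected 24 h later with turbofectin (3:1 μL:μg DNA). At 24 h post-transfection, cells were exposed to test compound for 15 min; where indicated, 10 μM ROCK inhibitor was given for 2 h beforehand. Cells were PBS-washed, fixed in 4% paraformaldehyde for 15 min, and stained with NucBlue and Alexa647-wheat-germ agglutinin for 15 min. The fraction of cells showing blebs was scored.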

[3] = test system: SYFs expressing Src^GFP WT; experiment: Membrane blebbing microscopy; assay type: cell-based, murine; conditions: 10 μM 3, 15 min; Src^GFP WT resistant to probes
[4] = test system: Src^GFP G2A/V284C-expressing SYFs; experiment: Membrane blebbing microscopy; assay type: cell-based, murine; conditions: 10 μM 3, 15 min; non-myristoylatable Src
Method in brief: as §2

[5] = test system: Fyn^myr V284C-expressing SYFs; experiment: Membrane blebbing microscopy; assay type: cell-based, murine; conditions: 10 μM 3, 15 min
Method in brief: as §2

Src^FL K445C = Src^FL K445C (Homo sapiens, UniProt P12931, K445C); experiment: Isotope-coded maleimide labeling and mass spectrometry; conditions: 5 μM inhibitor
Method in brief: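 Purified SrcFL K445C was diluted to 800 nM in HEPES pH 7.6 buffer with 5% glycerol and 0.02% DDM. It was incubated with 5 μM test compound at 25 °C for 30 min, then labelled with 1 mM heavy or light N-ethyl maleimide at 25 °C for 30 min. The reaction was quenched with 10 mM DTT. Heavy and light reactions were mixed, and protein was precipitated with deoxycholate/TCA on ice before mass spectrometry.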

| maleimide labeling of control cysteine residue, 6 complex vs 5 complex (Src^FL K445C; control peptide) | K445C maleimide labeling, open (6) compared to closed (5) conformation (Src^FL K445C; αF peptide, ratio 6 complex vs 5 complex) | SMILES | inhibition of WT Src (IC50, Figure 4C) (Src^3D WT) | inhibition of Src V284C (IC50, Figure 4C) (Src^3D V284C) | inhibition of WT Hck (IC50, Figure 4C) (Hck^3D WT) | kinases depleted from Kinobead matrix (selectivity) [1] | SH3 domain accessibility (retained Src in SH3 pulldown) (Src^FLAG V284C) | membrane blebbing after pre-treatment with 2 prior to addition of 3 ([2]; 3 μM 2 for 15 min, then 10 μM 3 for 15 min) | membrane blebbing [2] | membrane blebbing [3] | membrane blebbing [4] | membrane blebbing [5] |
| --- | --- | --- | --- | --- | --- | --- | --- | --- | --- | --- | --- | --- |
| – | – | COCCn1c(/C=C(/C#N)C(=O)NC(C)C)c(-c2ccc(Cl)cc2)c2c(N)ncnc21 [compound 1, (E)- & (Z)-3-(4-Amino-5-(4-chlorophenyl)-7-(2-methoxyethyl)-7H-pyrrolo[2,3-d]pyrimidin-6-yl)-2-cyano-N-isopropylacrylamide] | insensitive | potently inhibited | insensitive | Hck^FLAG V284C was the only kinase among the ~220 enriched that was depleted | – | – | – | – | – | – |
| – | – | COCCn1c(/C=C(/C#N)C(=O)NC(C)C)c(-c2ccc(Oc3ccccc3)cc2)c2c(N)ncnc21 [compound 2, (E)- & (Z)-3-(4-Amino-7-(2-methoxyethyl)-5-(4-phenoxyphenyl)-7H-pyrrolo[2,3-d]pyrimidin-6-yl)-2-cyano-N-isopropylacrylamide] | minimal inhibition | potently inhibited | minimal inhibition | Hck^FLAG V284C was the only kinase among the ~220 enriched that was depleted | minimal pulldown | levels of blebbing comparable to cells treated with DMSO or 2 alone | minimally affected | – | – | – |
| – | – | CNC(=O)C(C#N)=Cc1c(C#Cc2cc(NC(=O)c3cccc(C(F)(F)F)c3)ccc2C)c2cncnc2n1CCOC [compound 3, (E)- and (Z)-N-(3-((6-(2-cyano-3-(methylamino)-3-oxoprop-1-en-1-yl)-7-(2-methoxyethyl)-7H-pyrrolo[2,3-d]pyrimidin-5-yl)ethynyl)-4-methylphenyl)-3-(trifluoromethyl)benzamide] | minimal inhibition | potently inhibited | minimal inhibition | – | greatly increased | – | induction of blebbing | did not significantly increase membrane blebs | did not produce blebbing | marked increase in blebbing |
| no change in labeling | ~ 5 fold | Cc1ccc(NC(=O)c2cccc(C(F)(F)F)c2)cc1C#Cc1nn(C2CCCC2)c2ncnc(N)c12 [compound 6, N-(3-((4-amino-1-cyclopentyl-1H-pyrazolo[3,4-d]pyrimidin-3-yl)ethynyl)-4-methylphenyl)-3-(trifluoromethyl)benzamide] | – | – | – | – | – | – | – | – | – | – |
